One data set addresses Gamma-secretase. The experiment in a line: Inhibition of gamma secretase (unknown origin)-mediated notch processing by cell based assay. Further details: species or system Homo sapiens.
Data set [1] deals with T1, Gamma-secretase (Homo sapiens) (UniProt Q96BI3+Q9NZ42+Q8WW43+P49768+Q92542+P49810). As to the kind of experiment: Inhibition of human gamma secretase mediated amyloid beta (1 to 40) production expressed in CHO cells at 50 uM using APP based Flag-C-100 as substrate after 4 hrs by ELISA. Type of data set: cell-based. Summed up:
(§1)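 Enzyme: γ-secretase complex purified from CHO cells stably overexpressing all four human components. Substrate: recombinant APP-based C-100 FLAG. Reaction in 0.2% CHAPSO/HEPES, pH 7.5, at 37°C for 4 h, with compounds in DMSO (1% DMSO final). Stopped with 0.5% SDS. Aβ40 measured by commercial ELISA.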

Data set [2] in a line: Metabolic stability in human liver microsomes assessed as parent compound remaining after 60 mins. Type of data set: ADME. Conditions: read-out: Stability.
In data set [3] the target is T1, Gamma-secretase (Homo sapiens). As to the kind of experiment: Inhibition of human gamma secretase mediated amyloid beta (1 to 40) production expressed in CHO cells at 100 uM using APP based Flag-C-100 as substrate after 4 hrs by ELISA. Type of data set: cell-based. Summed up: as §1
Data set [4] can be described thus: Solubility of compound in PBS buffer at pH 7.4. The format is physicochemical.
Data set [5] deals with T1, Gamma-secretase (Homo sapiens). The experiment in a line: Inhibition of human gamma secretase mediated amyloid beta 42 production expressed in CHO cells at 100 uM using APP based Flag-C-100 as substrate after 4 hrs by ELISA. The format is cell-based.
Data set [6] shares this target. The experiment in a line: Inhibition of gamma secretase (unknown origin)-mediated amyloid beta (1 to 42) production at 30 uM by cell based assay.
Data set [7] in a line: Lipophilicity, log D of the compound. The format is physicochemical. Particulars: octanol/water.
The nature of data set [8]: Plasma protein binding in human. The format is ADME, cell-free. Conditions: read-out: PPB (converted).
The target in data set [9] is T1, Gamma-secretase (Homo sapiens). As to the kind of experiment: Inhibition of human gamma secretase mediated notch 1 processing by Western blot analysis. Type of data set: protein-complex assay.
Data set [10] in a line: Permeability of the compound across apical to basolateral side. Type of data set: ADME. Particulars: not told; read-out: permeability.
Data set [11] is described as follows: Metabolic stability in rat liver microsomes assessed as parent compound remaining after 60 mins. Type of data set: ADME. Particulars: read-out: Stability.
Data set [12] concerns the target T1, Gamma-secretase (Homo sapiens). The experiment in a line: Inhibition of gamma secretase (unknown origin)-mediated amyloid beta (1 to 40) production at 100 uM by cell based assay.
For data set [13] the target is unchanged. The experiment in a line: Inhibition of gamma secretase (unknown origin)-mediated amyloid beta (1 to 42) production at 100 uM by cell based assay.

Values after ≈ are worked out from the molar mass of the structure shown. Active and inactive are the calls of the source. No cut-off for these calls is given here.

The molecule `CCC(CC)N(Cc1ccc(C(=O)O)cc1)S(=O)(=O)c1ccc(Cl)cc1` yielded an IC50 against Gamma-secretase of 10 µM.

With `CCC(CC)(CN(Cc1ccccc1)C(C)C)C(=O)c1ccc2ccccc2c1`, in data set [1], the inhibition was found to be 40%.

For the molecule `CC(C)N(CCC(O)c1ccc2ccccc2c1)Cc1ccccc1` (racemic), the remaining at 1 h was 1% in data set [2] and 0% in [11]. Further, the inhibition in data set [3] was 81%; in [5], 67%; in data set [6], 45%. The molecule further displayed an IC50 against Gamma-secretase of over 100 µM. This molecule had a solubility in data set [4] of 98 µM (≈ 32.7 µg/mL). For the same molecule, in [7], the logD is 3.4. Moreover, the fraction unbound in data set [8] is 0.1. Further, the inhibition entry in data set [9] is “inactive”. Also, the Papp A→B in data set [10] turned out to be 184 nm/s.

On to `CCC(CC)(CN(Cc1ccccc1)C(C)C)C(O)c1ccc2ccccc2c1` (racemic), for which the inhibition in [12] was determined as 80%; in data set [3] it was 82%; in [13], 100%. The molecule also displayed a concentration for half-maximal inhibition (IC50) on Gamma-secretase of over 75 µM. The inhibition result in data set [9] is “inactive”.

As for `CC(C)(C)N(CCC(O)c1ccc2ccccc2c1)Cc1ccccc1` (racemic), in data set [3], the inhibition was determined as 0%.

As for `CC(C)CN(CCC(O)c1ccc2ccccc2c1)Cc1ccccc1` (racemic), the inhibition in [3] was 0%.

On to `CC(C)N(CCC(O)c1cc(C(F)(F)F)cc(C(F)(F)F)c1)Cc1ccccc1` (racemic), for which the inhibition amounted to 15% in [3] and 81% in data set [6]. Further, the inhibition result in data set [9] was “Active”.

Consider `CC(C)N(CCC(O)c1cc(F)cc(Cl)c1)Cc1ccccc1` (racemic), for which the inhibition in data set [3] was found to be 30%. In addition, the inhibition result in data set [9] is “Active”.

In data set [3], `CC(C)N(CCC(O)c1cc2ccccc2o1)Cc1ccccc1` (racemic) came in with an inhibition of 0%.

As to `CC(C)N(CCC(O)c1ccc(C(C)(C)C)cc1)Cc1ccccc1` (racemic), the values for the inhibition in data set [3] and in data set [6] were 72% and 14%, respectively. Further, the inhibition entry in [9] is “Active”.

`CC(C)N(CCC(O)c1ccc(OC2CCCCO2)cc1)Cc1ccccc1` (racemic) returned an inhibition in data set [3] of 0%.

Take `CC(C)N(CCC(O)c1ccc(OCc2ccccc2)cc1)Cc1ccccc1` (racemic): in data set [3], the inhibition worked out at 31%. Also, the inhibition entry in [9] is “inactive”.

`CC(C)N(CCC(O)c1ccc(Oc2ccccc2)cc1)Cc1ccccc1` (racemic) registered an inhibition in [3] of 24%. For the same molecule, the inhibition result in data set [9] is “inactive”.

Molecule `CC(C)N(CCC(O)c1ccc2c(c1)OCO2)Cc1ccccc1` (racemic) had an inhibition in data set [3] of 0%.

On to `CC(C)N(CCC(O)c1ccc2ccccc2c1)Cc1cc(F)cc(F)c1` (racemic), for which the inhibition in data set [3] was 54%. Further, in [9], the inhibition entry is “Active”.

`CC(C)N(CCC(O)c1ccc2ccccc2c1)Cc1ccc(C#N)cc1` (racemic) came in with an inhibition in data set [3] of 19%.

Consider `CC(C)N(CCC(O)c1ccc2ccccc2c1)Cc1ccc(Cl)c(Cl)c1` (racemic), for which the inhibition in data set [3] was 60%. The inhibition result in [9] is “inactive”.

As to `CC(C)N(CCC(O)c1ccc2ccccc2c1)Cc1ccc(F)c(Cl)c1` (racemic), the inhibition in data set [3] stood at 38%.

As for `CC(C)N(CCC(O)c1ccc2ccccc2c1)Cc1ccc(F)c(F)c1` (racemic), the figures for the inhibition in data set [3] and in [13] were 64% and 23%, respectively. For the same molecule, the inhibition result in [9] is “inactive”.

`CC(C)N(CCC(O)c1ccc2ccccc2c1)Cc1cccc(C#N)c1` (racemic) yielded an inhibition in data set [3] of 7%.

In the case of `CC(C)N(CCC(O)c1ccc2ccccc2c1)c1ccccc1` (racemic), the inhibition in data set [3] amounted to 68%. In addition, the inhibition result in data set [9] was “Active”.

For the molecule `CC(C)N(CCC(O)c1cccc(Oc2ccccc2)c1)Cc1ccccc1` (racemic), the inhibition in data set [3] was 30%. Further, the inhibition result in data set [9] was “inactive”.

Regarding `CC(C)N(CCC(O)c1cccc2ccccc12)Cc1ccccc1` (racemic), in data set [3], the inhibition amounted to 46%. Besides, in data set [9], the inhibition entry is “inactive”.

With `CC(C)N(CCC(O)c1ccccc1)Cc1ccccc1` (racemic), the inhibition in data set [3] is 10%. Further, the inhibition result in data set [9] was “Active”.

As for `CC(C)N(CCCC(O)c1ccc2ccccc2c1)Cc1ccccc1` (racemic), the inhibition in [3] was determined as 18%. In addition, in data set [9], the inhibition result was “Active”.

In turn, `CC(C)N(Cc1ccccc1)CC(C)(C)C(O)c1ccc2ccccc2c1` (racemic) gave an inhibition in [3] of 72%. Besides, the inhibition entry in data set [9] was “inactive”.

Regarding `CC(C)N(Cc1ccccc1)CC(O)c1ccc2ccccc2c1` (racemic), the inhibition in [3] turned out to be 0%. Besides, the inhibition result in data set [9] was “Active”.

Take `CCC(CC)(CN(Cc1ccc(Cl)c(Cl)c1)C(C)C)C(O)c1ccc2ccccc2c1` (racemic): in data set [3], the inhibition came to 59%. Also, in [9], the inhibition result is “inactive”.

In data set [3], `CCC(CC)(CN(Cc1ccc(F)c(F)c1)C(C)C)C(O)c1ccc2ccccc2c1` (racemic) had an inhibition of 69%. Further, in data set [9], the inhibition entry is “inactive”.

As for `CCN(CCC(O)c1ccc2ccccc2c1)Cc1ccccc1` (racemic), the inhibition in [3] turned out to be 15%.

Molecule `CN(CCC(O)c1ccc2ccccc2c1)Cc1ccccc1` (racemic) registered an inhibition in data set [3] of 15%. The inhibition result in data set [9] is “inactive”.

In [3], `COC(CCN(Cc1ccccc1)C(C)C)c1ccc2ccccc2c1` (racemic) yielded an inhibition of 51%. Besides, the inhibition result in data set [9] is “inactive”.

With `COc1cc(CN(CCC(O)c2ccc3ccccc3c2)C(C)C)cc(OC)c1` (racemic), the inhibition in data set [3] was 17%. Further, in data set [9], the inhibition entry is “inactive”.

In [3], `COc1ccc(CN(CCC(O)c2ccc3ccccc3c2)C(C)C)cc1` (racemic) had an inhibition of 55%. For the same molecule, in data set [9], the inhibition result was “inactive”.

Regarding `COc1ccc(N2CCN(CCC(O)c3ccc4ccccc4c3)CC2)cc1` (racemic), in [3], the inhibition is 0%.

Take `Cc1ccc(C(O)CCN(Cc2ccccc2)C(C)C)cc1F` (racemic): the inhibition in [3] was found to be 29%. Further, the inhibition result in data set [9] was “Active”.

`OC(CCN(Cc1ccccc1)C1CC1)c1ccc2ccccc2c1` (racemic) showed an inhibition in data set [3] of 36%.

`OC(CCN(Cc1ccccc1)Cc1ccccc1)c1ccc2ccccc2c1` (racemic): the inhibition in data set [3] was 32%.

In data set [3], `OC(CCN1CCN(Cc2ccccc2)CC1)c1ccc2ccccc2c1` (racemic) showed an inhibition of 15%. Moreover, in [9], the inhibition result was “inactive”.

In [3], `OC(CCN1CCN(c2ccc(F)cc2)CC1)c1ccc2ccccc2c1` (racemic) registered an inhibition of 61%. The inhibition entry in data set [9] is “inactive”.

With `OC(CCN1CCN(c2cccc(C(F)(F)F)c2)CC1)c1ccc2ccccc2c1` (racemic), the inhibition in data set [3] is 38%; in data set [5], 14%. For the same molecule, the inhibition result in data set [9] is “inactive”.

In data set [3], `OC(CCN1CCN(c2ccccc2)CC1)c1ccc2ccccc2c1` (racemic) came in with an inhibition of 0%. In data set [9], the inhibition entry was “inactive”.

Source of the values: ChEMBL document CHEMBL3797091, “Part 2. Notch-sparing γ-secretase inhibitors: The study of novel γ-amino naphthyl alcohols” (Bioorg Med Chem Lett, 2016).
